Series [1] relates to Rattus norvegicus. Briefly: AUC (0 to infinity) in rat at 3 mg/kg, po. It is filed as ADME, organism-based. The arrangement: dose 3 mg/kg, time infinity, route oral. The following applies: in vivo. Summed up: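 Rats dosed orally at 3 mg/kg; vehicle DMSO, Tween 80, normal saline; values are the average of three determinations.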
Series [2] can be described thus: Drug metabolism in rat liver microsomes assessed as (S)-N-(4-amino-5-(4-(4-hydroxyphenoxy)phenyl)-6-methylene-7,8-dihydro-6H-pyrimido[5,4-b]pyrrolizin-7-yl)acrylamide formation after 3 hrs. It is filed as ADME, microsome.
For series [3], the system named is Mus musculus. Briefly: Toxicity in CB17 SCID nude mouse xenografted with human TMD8 cells assessed as change in body weight at 15 mg/kg, po qd administered for 13 consecutive days measured during compound dosing up to day 17 post dose. The format is organism-based. The following applies: in vivo.

In general, AUC refers to concentration integrated over time. A lower AUC goes with low exposure.

`C=CC(=O)N[C@@H]1Cn2c(c(-c3ccc(Oc4ccccc4)cc3)c3c(N)ncnc32)C1=C`: the AUC in series [1] was found to be 211 ng·h/mL. In series [2], the Drug metabolism result was “Metabolite_Detected”. Moreover, the Activity entry in series [3] is recorded as “Non-Toxic”.

These data come from ChEMBL document CHEMBL4184325, “Discovery of 4,7-Diamino-5-(4-phenoxyphenyl)-6-methylene-pyrimido[5,4- b]pyrrolizines as Novel Bruton's Tyrosine Kinase Inhibitors” (J Med Chem, 2018).
